PMC9358627 (Journal of clinical pharmacology, 2021)
Where two headings read alike, the source gives them in different places.

Legend:
[1] = Mycophenolic acid pharmacokinetic parameters by individual ABCC2 SNP genotype; format: in vivo; details: human, plasma, oral, mean; for AUC(0-t): Mycophenolic acid AUC0-12hr; for clearance: Mycophenolic acid Clearance
Outline: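 Stable transplant recipients were studied at steady state. Oral test compound was given with a calcineurin inhibitor, with meals 4 h post-dose. Serial 12-h plasma was analysed by LC/MS (standard curve 0.145–15.5 µg/mL). AUC0-12h came from the linear trapezoidal rule, non-compartmental. […] ABCC2 −24C>T, 1249G>A and 3972C>T were genotyped by TaqMan allelic discrimination, 10 ng DNA, in duplicate.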

[2] = following oral drug administration; attributed to enterohepatic circulation; ref [8],[12]; cited from earlier work
[3] = format: in vivo, human; details: for AUC: Mycophenolic acid AUC6-12hr
Outline: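 Steady state with the same oral dose for ≥7 days, calcineurin inhibitor co-therapy. Pre-dose sample, then dosing ~7 AM, meals at 4 h, serial sampling over 12 h. Plasma iced, centrifuged, stored −70°C. LC/MS of test compound and its glucuronide, LLOQ 0.072 µg/mL. Non-compartmental AUC0-12h by linear trapezoidal rule. […] AUC6-12h/AUC0-12h gauges enterohepatic circulation.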

[4] = format: in vivo; details: human, plasma, oral, C12hr, phenotypic mean (±95% CI)
Outline: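 Stable kidney transplant recipients had held fixed doses for ≥7 days. Around 7 AM, after a 0-h draw, they took the oral test compound with a calcineurin inhibitor. Plasma was sampled serially over 12 h, iced, spun and stored at −70°C. LC/MS with internal standards (LLOQ 0.072 µg/mL) gave the 12-h trough. Three ABCC2 SNPs were TaqMan-genotyped in duplicate. THESIAS maximum-likelihood analysis estimated haplotype phenotypic means with 95% CI.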

[5] = human, in vivo, oral
Outline: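 Patients at steady state, same oral calcineurin inhibitor dose for ≥7 days. 0-h blood drawn before the ~7 AM dose to give trough. Samples iced, centrifuged, harvested within 60 min, stored −70°C until assay.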

[6] = ABCC2 1249 G>A (rs2273697) All, N=147
[7] = ABCC2 3972 C>T (rs 3740066) All, N=146
[8] = ABCC2 −24C>T (rs717620) All, N=147

COc1c(C)c2c(c(O)c1C/C=C(\C)CCC(=O)O)C(=O)OC2 [Mycophenolic acid, mycophenolic acid]
AUC(0-t) [1, 6]: 53.6 µg·h/mL
AUC(0-t) [1, 7]: 53.4 µg·h/mL
AUC(0-t) [1, 8]: 53.6 µg·h/mL
clearance [1, 6]: 266 mL/min
clearance [1, 7]: 268 mL/min
clearance [1, 8]: 266 mL/min
secondary mycophenolic acid peak, time of appearance [2]: 6 to 12 h
Mycophenolic acid CL/F ([3]; All (N=147), steady state, oral, mean ± SD): 15.99 ± 9.41 L/h
Enterohepatic Recirculation, patients ([3]; Cyclosporine (n=80), 36 patients): 36 (45.0%)
Mycophenolic acid CL/F ([3]; Cyclosporine Group (n=80), mycophenolate mofetil, mean ± SD): 20.50 ± 9.99 L/h
Mycophenolic acid AUC0-12hr ([3]; Cyclosporine Group (n=80), mean ± SD): 40.82 ± 17.60 mg●hr/L
Enterohepatic Recirculation, patients ([3]; Tacrolimus (n=67), 52 patients): 52 (77.61%)
Mycophenolic acid CL/F ([3]; Tacrolimus Group (n=67), enteric-coated mycophenolate sodium, mean ± SD): 10.60 ± 4.71 L/h
AUC(0-t) ([3]; human, plasma, oral, Mycophenolic acid AUC0-12hr, Tacrolimus Group (n=67), mean ± SD): 68.9 ± 30.9 µg·h/mL
AUC ([3]; human, plasma, oral, All (N=147), mean ± SD): 19.1 ± 15.2 µg·h/mL
AUC ([3]; human, plasma, oral, Cyclosporine Group (n=80), mean ± SD): 13.1 ± 7.15 µg·h/mL
AUC ([3]; human, plasma, oral, Tacrolimus Group (n=67), mean ± SD): 26.2 ± 18.8 µg·h/mL
patients achieving the therapeutic range of AUC0-12h from 30 to 60 mg●h/L ([3]; patients receiving cyclosporine): 56.3%
patients achieving the therapeutic range of AUC0-12h from 30 to 60 mg●h/L ([3]; tacrolimus group): 34.3%
slower apparent clearance ([3]; tacrolimus group compared with cyclosporine group): 48%
patients exhibiting enterohepatic circulation ([3]; tacrolimus regimen): More than 75%
concentration at 12 h ([4]; All (N=147), variant haplotype (CGT)): 1.01 µg/mL
concentration at 12 h ([4]; All (N=147), wildtype haplotype (CGC)): 1.63 µg/mL
concentration at 12 h ([4]; Cyclosporine Group (n=80), variant haplotype (CGT)): 0.783 µg/mL
concentration at 12 h ([4]; Cyclosporine Group (n=80), wildtype haplotype (CGC)): 0.965 µg/mL
concentration at 12 h ([4]; Tacrolimus Group (n=67), variant haplotype (CGT)): 1.33 µg/mL
concentration at 12 h ([4]; Tacrolimus Group (n=67), wildtype haplotype (CGC)): 2.25 µg/mL

C=CC[C@@H]1/C=C(\C)C[C@H](C)C[C@H](OC)[C@H]2O[C@@](O)(C(=O)C(=O)N3CCCC[C@H]3C(=O)O[C@H](/C(C)=C/[C@@H]3CC[C@@H](O)[C@H](OC)C3)[C@H](C)[C@@H](O)CC1=O)[C@H](C)C[C@@H]2OC [Tacrolimus, tacrolimus]
concentration at 0 h [5]: 0.0072 ± 0.00189 µg/mL
